# TAAR1 agonist = human TAAR1 agonism. Q96RJ0. CHO RD-HGA16 TAAR1, Fluo-8 calcium fluorescence; vehicle wells 0%, saturating PEA agonist 100%. activation, % at 3 µM. hit rate 0.99% among 360,000. AID 624467;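 active = activation above the mean activation of all test compounds in the run plus 3 SD, cut at about 38% in these data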
#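 Assay system: CHO-derived RD-HGA16 cells with stable Gα16 and human TAAR1; timing: 17-24 h seeding, 75 min 37 °C dye, 30 min RT; read-out: % activation from peak over basal fluorescence ratio, DMSO-to-PEA scaled; measured by: kinetic Fluo-8 calcium fluorescence; benchmarks: low control DMSO, high control PEA (EC100); doses: 3 µM single concentration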
# OX1R antag-1 = antagonists of human orexin 1 receptor (OX1R). inhibition, % at 6.6 µM. O43613. AID 485270. OX1R-expressing cells, FRET antagonist read-out. hit rate 1.8% among 330,000; in the data active = inhibition mostly above about 38%, no sharp cut-off; inactive = mostly below about 40%;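 note: 0% = agonist challenge alone and 100% = reference antagonist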
# Target sequence (O43613 whole entry, looked up): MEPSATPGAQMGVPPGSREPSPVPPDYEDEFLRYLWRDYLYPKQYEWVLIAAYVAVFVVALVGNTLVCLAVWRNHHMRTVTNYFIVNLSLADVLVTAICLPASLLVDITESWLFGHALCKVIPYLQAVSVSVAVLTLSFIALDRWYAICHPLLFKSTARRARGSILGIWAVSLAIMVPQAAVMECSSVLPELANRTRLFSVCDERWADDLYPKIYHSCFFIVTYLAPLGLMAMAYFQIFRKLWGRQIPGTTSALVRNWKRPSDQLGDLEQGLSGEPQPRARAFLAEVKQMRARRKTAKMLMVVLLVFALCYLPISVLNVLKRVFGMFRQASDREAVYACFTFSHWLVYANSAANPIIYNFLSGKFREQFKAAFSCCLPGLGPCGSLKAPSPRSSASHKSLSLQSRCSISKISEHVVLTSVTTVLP
# OX1R antag-2 = antagonists of human orexin 1 receptor; hit rate 0.43% among 330,000; O43613; inhibition, % at 5 µM; CHO/OX1R cells, Fluo-8 calcium fluorescence, orexin A;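 active = inhibition above its plate's threshold, mean inhibition of all tested compounds on the plate plus 3 SD, cut at about 37% in these data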;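 note: 0% = orexin A challenge wells and 100% = SB-334867-A antagonist wells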
# GPR7 antagonist = blocks human GPR7 receptor signaling | inhibition, % at 4.4 µM | hit rate 1.1% among 290,000 | AID 1861 | GPR7-expressing cells, fluorescence antagonist assay | P48145; in the data active = inhibition above about 16%, passing the limit was not always enough;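 note: cells stimulated with the agonist NPW; 0% = agonist with vehicle and 100% = vehicle without agonist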
# TAAR1 antag = human TAAR1 antagonism | Q96RJ0 | hit rate 1.5% among 360,000 | CHO RD-HGA16 TAAR1, Fluo-8 calcium fluorescence, antagonist | inhibition, % at 3 µM;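 active = inhibition above a per-plate cutoff, the mean inhibition of test compounds on that plate plus 3 SD, cut at about 49% in these data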;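 note: 0% = DMSO plus EC80 beta-PEA response and 100% = DMSO alone without agonist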
#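 Material: RD-HGA16 CHO cells with stable hTAAR1 and Gα16; Dosing: single nominal final test compound concentration of 3 µM; Schedule: seeding 17-24 h prior, 75-min 37 °C, 30-min RT dye loading; Detection: kinetic Fluo-8 calcium fluorescence measurement; Measure: % inhibition from peak post-agonist over basal fluorescence ratio; Benchmarks: vehicle and agonist controls.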
# CHO parental Ca = signal in parental CHO cells, OX1R antagonist counter-screen. parental CHO-K1, ATP-induced calcium, Fluo-8 fluorescence. inhibition, % at 5.6 µM. hit rate 0.63% among 330,000. AID 463079;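 active = inhibition above that plate's mean sample inhibition plus 3 SD, cut at about 26% in these data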;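 note: 0% = ATP-challenged DMSO wells and 100% = DMSO wells without ATP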
#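 Test system: parental CHO cells; detection: calcium-sensitive Fluo-8 fluorescence; evaluation: percent inhibition of calcium signal; also added: ATP as calcium-mobilizing challenge; repeats: one well per compound; control set: ATP-challenged DMSO wells low, unchallenged DMSO wells high; compound: single nominal dose of 5.6 µM per compound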
# nonsel antag count = nonselective antagonist in TAAR1 antagonist counter-screen | inhibition, % at 3 µM | shares compounds with TAAR1 antag | hit rate 77% among 2,400 | counterscreen cell line, calcium fluorescence, antagonist mode; in the data active = inhibition above about 22%;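 note: CHO-Ga16 host cells stimulated with ATP at an EC80 level; 0% = agonist EC80 plus vehicle and 100% = vehicle without agonist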
# TAAR1 antag conf = confirmation of human TAAR1 antagonists; TAAR1-expressing cells, fluorescence antagonist read-out; shares compounds with TAAR1 antag; inhibition, % at 3 µM; hit rate 40% among 2,400; in the data active = inhibition above about 49%;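 note: CHO-Ga16 host cells challenged with agonist PEA near its EC80; 0% = agonist at EC80 plus vehicle and 100% = vehicle with no agonist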
# Ga16 ag counter = nonselective Ga16 agonist in TAAR1 antagonist counter-screen. activation, % at 3 µM. AID 651953. hit rate 18% among 2,400. Ga16-expressing cells, calcium fluorescence, agonist counterscreen. shares compounds with TAAR1 antag; in the data active = activation above about 12%;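 note: 0% = vehicle wells and 100% = saturating stimulus response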
# TAAR1 ag counter = counter-screen for human TAAR1 antagonists: TAAR1 agonists | hit rate 2% among 2,400 | AID 651955 | shares compounds with TAAR1 antag | activation, % at 3 µM | hTAAR1 cell line, fluorescence activation, agonist mode; in the data active = activation above about 37%;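 note: CHO cells stably expressing TAAR1 with calcium dye readout; 0% = DMSO vehicle and 100% = full agonist response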
# Starred values were filed as active, the others as inactive; / = no result given. The list is not random: actives were taken first. Their share in the collection is about 4.6%.
SMILES,TAAR1 agonist,OX1R antag-1,OX1R antag-2,GPR7 antagonist,TAAR1 antag,CHO parental Ca,nonsel antag count,TAAR1 antag conf,Ga16 ag counter,TAAR1 ag counter
O=C(Nc1cccc(S(=O)(=O)NC2=NCCCCC2)c1)c1cc(-c2ccco2)nc2ccccc12,13,8,-11,-8,51*,-6,30*,46,8,6
O=c1[nH]c(Sc2ccc([N+](=O)[O-])cc2[N+](=O)[O-])nc2ccccc12,6,69,-1,/,-32,-10,/,/,/,/
O=C(CSc1nc2ccccc2s1)N1c2ccccc2Sc2ccc(C(F)(F)F)cc21,2,6,-12,-18,-12,-3,/,/,/,/
COc1ccc(C(=O)/C=C/c2ccc(OCc3ccccc3)cc2)cc1CSCC(=O)O,13,/,/,-22,62*,/,38*,54*,10,10
CSc1cccc(NC(=O)CCn2c(=O)c3cccn3c3cccnc32)c1,23,32,-15,-4,57*,-13,25*,48,9,17
CC1CCCN(S(=O)(=O)c2ccc(NC(=O)CN3CCN(C)CC3)cc2)C1 (stereo not given),10,-2,-12,-7,-9,-4,/,/,/,/
CC(=O)c1cccc(NC(=O)NC2CC(=O)N(c3ccc4c(c3)OCCO4)C2)c1 (stereo not given),6,-2,-20,/,-16,-2,/,/,/,/
O=c1c2ccccc2nc(COc2ccccc2)n1/N=C/c1ccc(O)c(O)c1,10,3,-22,-13,68*,-13,20,35,7,4
O=C(NC(Cc1ccccc1)C(=O)N1CCc2ccccc2C1)c1ccccc1 (stereo not given),8,25,-22,-2,55*,-31,26*,46,7,5
CC(C(=O)Nc1nc(-c2ccc(F)c(F)c2)cs1)N1C(=O)C2CC=CCC2C1=O (stereo not given),19,16,13,/,78*,1,45*,60*,11,9
COc1ccccc1-c1cc2nc(NCCc3ccncc3)ccn2n1,5,/,/,/,8,/,/,/,/,/
O=C(CSc1cn(CCNC(=O)c2ccccc2F)c2ccccc12)NCC1CCCO1 (stereo not given),5,21,6,-9,-15,-22,/,/,/,/
O=C(CSc1ccc(Cl)cc1)N1CCN(c2ccc(Cl)cc2[N+](=O)[O-])CC1,2,31,-13,-15,67*,1,25*,45,4,1
CCc1ccc([C@H]2C[C@H]3[C@H]4C(=O)N(c5ccccc5)C(=O)[C@H]4CC(=O)[C@@H]3CN2S(=O)(=O)c2ccc(C)cc2)cc1,2,/,/,/,-4,/,/,/,/,/
CC(C)(C)OC(=O)CNC(=O)c1[nH]cnc1C(=O)NCCCCCN,19,11,-7,/,-3,0,/,/,/,/
COc1cccc2oc3cc(C#CC4(O)CCCCC4)ccc3c(=O)c12,22,47,5,-7,57*,-28,22*,32,7,17
Cc1cc(=O)oc2c3c(cc(OCC(=O)NCc4ccco4)c12)OC(C)(C)CC3,0,11,-25,8,57*,-6,24*,24,3,-2
CCOc1ccc(N2C(=O)C3=C(C(c4ccc(Cl)cc4)=NCCN3)C2c2cccnc2)cc1 (stereo not given),3,13,-26,19,-16,-5,/,/,/,/
CC(C)CCNC(=O)C1(O)c2ccccc2NC(=O)N1c1ccc(Cl)cc1 (stereo not given),8,16,-14,9,7,29,/,/,/,/
O=C(COC(=O)CN1C(=O)NC2(CCCC2)C1=O)Nc1ccccc1C(F)(F)F,3,7,-15,/,-16,-3,/,/,/,/
O=C1[C@H]2[C@@H](/C=C/c3ccccc3)N3C(=O)CN(Cc4ccccn4)C(=O)[C@@]3(Cc3ccccc3)[C@H]2C(=O)N1c1ccccc1,23,16,-32,-10,70*,-18,28*,48,10,8
CC(C)(OC(=O)c1cccs1)c1cc2ccccc2c(=O)o1,3,3,6,/,4,-17,/,/,/,/
CNC(=O)C(C)c1ncc(C(F)(F)F)cc1Cl (stereo not given),-3,17,-26,-7,98*,-13,2,-5,-1,-2
CCOC(=O)N1CCC(NC(=O)c2ccc3c(c2)sc2nc(-c4ccccc4)cn23)CC1,17,15,-7,5,57*,-15,31*,35,10,8
O=S(=O)(c1ccccc1)N1CCCc2ccccc21,/,17,-14,-12,/,3,/,/,/,/
SMILES,TAAR1 agonist,OX1R antag-1,OX1R antag-2,GPR7 antagonist,TAAR1 antag,CHO parental Ca,nonsel antag count,TAAR1 antag conf,Ga16 ag counter,TAAR1 ag counter
O=C(Nc1cccc(C(=O)Nc2ccc(Br)cc2)c1)c1ccccc1,14,4,-6,-2,76*,9,44*,57*,11,7
Nc1c(C(=O)OCC2CCCO2)c2nc3ccccc3nc2n1-c1ccc2c(c1)OCCO2 (stereo not given),8,27,-4,-7,52*,-19,30*,39,7,8
COc1cc(C)ccc1OCc1cc(C(=O)N2C[C@H]3CC[C@H]2C3)no1,0,12,-4,3,102*,-4,7,0,2,0
CCOC(=O)N1CCN(CC(=O)Nc2ccccc2C(=O)Nc2ccccc2)CC1,7,-2,-9,/,42,-18,/,/,/,/
CCOc1ccc(Cn2ccnc2)cc1[N+](=O)[O-],0,19,-6,-3,-9,-8,/,/,/,/
Cc1ccc(C)c(Cn2cnc3c(nnn3-c3ccc(F)cc3)c2=O)c1,30,0,-14,3,72*,-4,12,37,2,10
Cc1cc(C(=O)NCC(=O)OCC(=O)N2CCCCCC2)ccc1[N+](=O)[O-],1,11,-5,-5,-13,-7,/,/,/,/
CCOc1ccc2[nH]c(=O)c(CN(Cc3nnnn3Cc3ccco3)C3CCCCC3)cc2c1,26,29,-16,-9,54*,-21,28*,58*,8,14
CCO[C@@H]1OC(C(=O)N2CCN(Cc3ccccc3)CC2)=C[C@H](c2csc3ccccc23)[C@H]1CCCO,9,22,-27,-15,52*,-2,23*,25,5,1
CCCN1C(=O)/C(=C\C=C2/Sc3ccccc3N2CC)SC1=S,/,/,/,-12,/,/,/,/,/,/
